Results gathered from unrelated publications.
Each line is one published result; the experiments were not run side by side. In brackets after ≈: the same amount, converted by molar mass.
Organism: Enterococcus faecalis
Effect on: microbial growth

Compound | method | strain | notes | MIC [µg/mL]
COc1ccc2cc1Oc1cc(ccc1OC)CCC(N[C@@H]1CCCc3ccccc31)CCCC2 (stereo partly shown) | broth dilution | ATCC33186 | – | > 100
CCCCCCCCCCCCCCCC(=O)NS(=O)(=O)Oc1cccc(Cl)c1 | broth dilution | ATCC33186 | – | 1.6 (≈ 3.59 µM)
CCCCCCCCCCCCCCCC(=O)C(F)(F)P(=O)(O)O | – | ATCC33186 | – | 100 (≈ 270 µM)
CCCCCCCCCCCCCCCC(=O)NS(=O)(=O)OC | broth dilution | ATCC33186 | – | 50 (≈ 143 µM)
Cc1cc(Cl)ccc1-c1ccc(/C=C2\SC(=S)N(CC(=O)O)C2=O)o1 | broth dilution | VRE | drug-resistant strain | 1 to 8 (≈ 2.54 to 20.3 µM)
CCCCCCCCCCCC(=O)C(F)(F)P(=O)(O)O | – | ATCC33186 | – | 100 (≈ 318 µM)
CN[C@@H]1[C@H](O)[C@H](NC)[C@H]2O[C@@]3(O)C(=O)C[C@@H](C)O[C@H]3O[C@@H]2[C@H]1O | broth dilution | ATCC33186 | – | 50 (≈ 150 µM)
CCCCCCCCCCCC(=O)CP(=O)(O)O | – | ATCC33186 | – | 25 (≈ 89.8 µM)
C=C(NC(=O)C(=C)NC(=O)c1csc(C2=N[C@@H]3c4csc(n4)[C@H]4NC(=O)c5csc(n5)[C@H]([C@](C)(O)[C@@H](C)O)NC(=O)[C@H]5CSC(=N5)/C(=C/C)NC(=O)[C@H]([C@@H](C)O)NC(=O)c5csc(n5)[C@]3(CC2)NC(=O)[C@H](C)NC(=O)C(=C)NC(=O)[C@H](C)NC(=O)[C@H]([C@@H](C)CC)N[C@@H]2C=Cc3c([C@H](C)O)cc(nc3[C@H]2O)C(=O)O[C@@H]4C)n1)C(N)=O | – | – | – | 0.12 (≈ 0.0721 µM)
CCCCCCCCCCCCCCCC(=O)NS(=O)(=O)OC1CCNCC1 | broth dilution | ATCC33186 | – | 12.5 (≈ 29.9 µM)
